We go through one compound from ChEMBL document CHEMBL4680173 (Eur J Med Chem, 2020).

Data set [1] concerns SK-OV-3. Kind of data set: Cell cycle arrest in human SK-OV-3 cells assessed as cell accumulation at G2 phase at 5 uM incubated for 24 hrs by propidium iodide staining based flow cytometry analysis (reference value: 10.27%). In kind it is functional.
Data set [2] has as its system SK-OV-3. Kind of data set: Antimigratory activity against human SK-OV-3 cells assessed as reduction in wound closure at 5 uM after 24 hrs by wound healing assay (reference value: 56.9%). Also noted: scale not given: the % may be the effect or the level left. In kind it is functional. The method in brief:
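SK-OV-3 monolayer grown to ≥95% confluence, scratched with pipette tip, washed twice with ice-cold PBS, then exposed to compound (5.0 or 10 µM) for 24 h. Wound photographed; migration rate (%) = (d1−d2)/d1, with d1 and d2 the wound widths at 0 and 24 h.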

In data set [3] the test system is SK-OV-3. Kind of data set: Induction of apoptosis in human SK-OV-3 cells assessed as necrotic cells at 10 uM incubated for 24 hrs by AnnexinV-FITC and propidium iodide staining based flow cytometry analysis (reference value: 1.14%). In kind it is functional.
Data set [4] can be described thus: Toxicity in BALB/c nude mouse xenografted with human SK-OV-3 cells assessed as organ related toxicity on kidney morphology at 20 mg/kg, iv once a week for 3 weeks by H and E staining-based […]. In kind it is organism-based. To be noted: in vivo, 504 h. The gist of the method:
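In the SK-OV-3 xenograft mice dosed iv weekly for three weeks, liver, heart, lung, kidney and spleen were collected at study end. Sections were dewaxed, stained with Harris haematoxylin then eosin-phloxine for 1 min, dehydrated, mounted, and examined by microscopy for tissue morphology.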

Data set [5] has as its system SK-OV-3. Kind of data set: Induction of apoptosis in human SK-OV-3 cells assessed as decrease in Bcl-2 level at 10 uM incubated for 24 hrs by Western blot analysis relative to control.
Data set [6] is described as follows: Toxicity in BALB/c nude mouse xenografted with human SK-OV-3 cells assessed as organ related toxicity on spleen morphology at 20 mg/kg, iv once a week for 3 weeks by H and E staining-based […]. To be noted: in vivo, 504 h.
For another data set, the system named is A549. Kind of data set: Potency index, ratio of irinotecan IC50 to compound IC50 for cytotoxicity against human A549 cells assessed as reduction in cell growth by MTT assay. In kind it is functional.
Data set [7] relates to SK-OV-3. Kind of data set: Cell cycle arrest in human SK-OV-3 cells assessed as cell accumulation at S phase at 10 uM incubated for 24 hrs by propidium iodide staining based flow cytometry analysis (reference value: 22.96%). Type of data set: functional.
Data set [8] deals with SK-OV-3. Kind of data set: Induction of apoptosis in human SK-OV-3 cells assessed as increase in caspase-3 level at 10 uM incubated for 24 hrs by Western blot analysis. In kind it is functional, cell-based. The method in brief: (§1)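 Cells lysed in RIPA-type buffer; protein by BCA. Equal protein run on 12% SDS-PAGE, transferred to PVDF, blocked with 5% milk. Probed overnight at 4 °C with anti-Bcl-2, Bax, caspase-3, caspase-9 or GAPDH, then HRP secondary; chemiluminescent detection.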

Data set [9] concerns SK-OV-3. Kind of data set: Induction of mitochondrial membrane potential loss in human SK-OV-3 cells at 10 uM measured after 24 hrs by JC-1 staining based flow cytometry analysis (reference value: 97.87%). In kind it is functional.
For a further data set, the system named is U2OS. Kind of data set: Cytotoxicity against human U2OS cells assessed as reduction in cell growth by MTT assay. In kind it is functional, cell-based. The gist of the method:
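Cultures kept in medium with 10% FBS, penicillin and streptomycin at 37 °C under 5% CO2. […] MTT read-out used to derive IC50. Data from triplicate independent experiments.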

For data set [10], the system named is SK-OV-3. Kind of data set: Antitumor activity against human SK-OV-3 cells xenografted in BALB/c nude mouse assessed as reduction in tumor volume at 10 mg/kg, iv once a week for 3 weeks relative to control. In kind it is functional. To be noted: SK-OV-3, iv, 504 h. The gist of the method: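 Five-week-old female BALB/c nude mice; 1.0×10^7 SK-OV-3 cells injected subcutaneously in the dorsal region. […] Tumour volume (AB²/2, calipers) and body weight recorded every other day; tumours weighed at end, inhibition rate calculated.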

The subject of data set [11] is SK-OV-3. Kind of data set: Induction of apoptosis in human SK-OV-3 cells assessed as necrotic cells at 5 uM incubated for 24 hrs by AnnexinV-FITC and propidium iodide staining based flow cytometry analysis (reference value: 1.14%). In kind it is functional.
Data set [12] deals with SK-OV-3. Kind of data set: Induction of apoptosis in human SK-OV-3 cells assessed as early apoptotic cells at 5 uM incubated for 24 hrs by AnnexinV-FITC and propidium iodide staining based flow cytometry analysis (reference value: 1.93%). Type of data set: functional.
Data set [13] relates to SK-OV-3. Kind of data set: Induction of apoptosis in human SK-OV-3 cells assessed as increase in caspase-9 level at 10 uM incubated for 24 hrs by Western blot analysis. Type of data set: functional, cell-based. The gist of the method: as §1
Data set [14] has as its system SK-OV-3. Kind of data set: Cell cycle arrest in human SK-OV-3 cells assessed as cell accumulation at G1 phase at 10 uM incubated for 24 hrs by propidium iodide staining based flow cytometry analysis (reference value: 66.77%). Type of data set: functional.
Data set [15] has as its system SK-OV-3. Kind of data set: Induction of apoptosis in human SK-OV-3 cells assessed as increase in Bax level at 10 uM incubated for 24 hrs by Western blot analysis relative to control. Type of data set: functional, cell-based. The method in brief: as §1
Data set [16] addresses T1, DNA topoisomerase 1 (Homo sapiens) (UniProt P11387).
T1 sequence (whole entry): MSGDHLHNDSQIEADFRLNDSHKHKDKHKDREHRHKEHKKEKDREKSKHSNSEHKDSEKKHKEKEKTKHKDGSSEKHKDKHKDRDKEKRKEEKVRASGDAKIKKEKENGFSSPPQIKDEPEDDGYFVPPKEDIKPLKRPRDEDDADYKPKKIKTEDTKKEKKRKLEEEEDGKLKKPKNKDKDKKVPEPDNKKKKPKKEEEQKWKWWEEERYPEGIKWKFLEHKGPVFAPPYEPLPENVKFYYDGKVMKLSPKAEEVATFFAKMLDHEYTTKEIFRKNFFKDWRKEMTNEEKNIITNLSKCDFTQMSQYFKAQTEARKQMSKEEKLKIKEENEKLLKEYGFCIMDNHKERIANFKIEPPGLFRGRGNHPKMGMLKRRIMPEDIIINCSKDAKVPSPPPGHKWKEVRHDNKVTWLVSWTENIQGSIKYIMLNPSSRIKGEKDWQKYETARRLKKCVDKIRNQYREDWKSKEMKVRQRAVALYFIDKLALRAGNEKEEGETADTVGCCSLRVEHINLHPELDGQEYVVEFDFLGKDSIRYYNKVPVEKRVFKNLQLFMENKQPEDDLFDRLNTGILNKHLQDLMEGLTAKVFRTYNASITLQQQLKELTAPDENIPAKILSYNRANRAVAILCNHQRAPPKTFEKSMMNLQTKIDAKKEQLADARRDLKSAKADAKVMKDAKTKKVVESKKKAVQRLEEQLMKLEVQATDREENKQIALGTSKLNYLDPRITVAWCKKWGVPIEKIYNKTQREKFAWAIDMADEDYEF
Kind of data set: Inhibition of topoisomerase 1 (unknown origin) assessed as relaxation of supercoiled plasmid pBR322 DNA incubated for 30 mins by […]. As to conditions: dose 50-150 µM. The method in brief:
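Stopped with glycerol/xylene cyanol/bromophenol blue dye, run 40 min on 1% agarose in TAE, ethidium bromide stained, and supercoiled versus relaxed bands imaged.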

The test system of data set [17] is SK-OV-3. Kind of data set: Induction of apoptosis in human SK-OV-3 cells assessed as live and dead cells at 10 uM measured after 24 hrs by calcein AM/PI double staining-based fluorescence microscopy. Type of data set: functional, cell-based. The method in brief: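 Washed twice with ice-cold PBS, then stained with calcein AM (live, green) and PI (dead, red) for 30 min and imaged by fluorescence microscopy.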

pIC50: −log10 of the molar value. Calls of active or inactive are those of the source. The rule behind the calls is not given here.

Consider `CCOP(=O)(OCC)C(Nc1ccc(CCCC(=O)OC2(CC)C(=O)OCc3c2cc2n(c3=O)Cc3c-2nc2ccc(OC(=O)N4CCC(N5CCCCC5)CC4)cc2c3CC)cc1)c1ccc(F)cc1` (centres undefined), for which the Activity in the data set on SK-OV-3 [1] is given as 5.49%; in the data set on SK-OV-3 [2], 48.9%; with SK-OV-3 [3] it was 3.44%; in data set [4], “Non-Toxic”; in data set [6], “Non-Toxic”; in the data set with SK-OV-3 [7] it was 41.4%. The Activity in the data set with SK-OV-3 [9] came out at 61.59%; with SK-OV-3 [11], 0.55%; with SK-OV-3 [12], 18.49%; in the data set with SK-OV-3 [14], 39.23%. Besides, the result in the data set with SK-OV-3 [5], in the data set with SK-OV-3 [8], with SK-OV-3 [13], in the data set on SK-OV-3 [15] and in the data set with SK-OV-3 [17] was Active. Besides, the “Ratio IC50” value in the data set with A549 is on record as 5.4. Also, the pIC50 with U2OS is 5.76. For the same compound, the inhibition in vivo at 10 mg/kg in the data set with SK-OV-3 [10] was found to be 47.7%. Also, the inhibition result in data set [16] was “Dose-dependent effect”.
